Test results as given in PMC2865030 (Biochemical Journal, 2008).

Target: yeast Hsp90 M705V
Test: ITC of TPR-domain proteins with yeast Hsp90 M705V
Format: binding
Conditions: 300 μM CHIP injected into 30 μM yeast Hsp90 M705V, 30 °C, pH 8.0
Summary of the method: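 ITC: mouse CHIP or yeast Tah1 (His tags cleaved) at 300 µM was titrated as 9–11 injections of 27 µl into 30 µM yeast Hsp90 M705V. Runs were at 30 °C for CHIP and 4 °C for Tah1, in 20 mM Tris/HCl pH 8.0, 1 mM EDTA, 5 mM NaCl. Data were corrected for separately measured heat of dilution and fitted by nonlinear least squares for stoichiometry, binding constant and enthalpy.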

Kd: 6.7 ± 0.62 µM
B1: CHIP: mouse C-terminal of Hsp70-interacting protein, TPR-domain co-chaperone involved in ubiquitylation of chaperone-bound client proteins (protein)
chain: MKGKEEKEGGARLGTGGGGSPDKSPSAQELKEQGNRLFVGRKYPEAAACYGRAITRNPLVAVYYTNRALCYLKMQQPEQALADCRRALELDGQSVKAHFFLGQCQLEMESYDEAIANLQRAYSLAKEQRLNFGDDIPSALRIAKKKRWNSIEERRIHQESELHSYLTRLIAAERERELEECQRNHEGHEDDGHIRAQQACIEAKHDKYMADMDELFSQVDEKRKKRDIPDYLCGKISFELMREPCITPSGITYDRKDIEEHLQRVGHFDPVTRSPLTQEQLIPNLAMKEVIDAFISENGWVEDY
modifications: left off: His-PreScission tag, end not stated, cleaved
